For experiment [1], the system named is Klebsiella pneumoniae. The experiment in a line: Antimicrobial activity against Klebsiella pneumoniae at 500 ug/disc after 24 hrs by disc diffusion method. The format is functional. To be noted: read-out: DIZ.
Experiment [2] relates to Staphylococcus aureus. The experiment in a line: Antimicrobial activity against methicillin-resistant Staphylococcus aureus strain 2 TB4G at 1000 ug/disc after 24 hrs by disc diffusion method. It counts as functional. To be noted: read-out: DIZ. Put shortly: (§1)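 Disc diffusion on 2.4% Mueller-Hinton agar inoculated with the strain. Paper discs 6 mm across were loaded with test compound and placed on the agar. Plates were incubated at 37 °C for 24 h. Read-out was the diameter of the inhibition zone in mm.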
(In general: Agar diffusion results depend on both activity and mobility in agar.)

In experiment [3] the test system is A549. The experiment in a line: Cytotoxicity against human A549 cells assessed as cell death at 5 ug after 48 hrs by MTT assay. The format is functional. An outline of the steps: (§2)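 A549 cells were grown in DMEM with 2 mmol L-glutamine, 10% FBS, penicillin (50 IU/mL) and streptomycin, at 37 °C and 5% CO2. 1×10^4 cells/well were plated and treated 24 h later with compound diluted in medium for 48 h. Controls were DMSO-matched and untreated wells. MTT 0.4 mg/mL in PBS was added for 4 h in the dark, then DMSO for 4 h. A540 was read and reported as % live cells relative to untreated.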
(Tetrazolium assays rely on reduction of a dye to a coloured formazan, in cell work by metabolically active cells.)

Experiment [4] concerns Escherichia coli. The experiment in a line: Antimicrobial activity against Escherichia coli at 1000 ug/disc after 24 hrs by disc diffusion method. It counts as functional. To be noted: read-out: DIZ.
Experiment [5] relates to Bacillus subtilis. The experiment in a line: Antimicrobial activity against Bacillus subtilis at 1000 ug/disc after 24 hrs by disc diffusion method. To be noted: read-out: DIZ. The format is functional.
The subject of experiment [6] is Staphylococcus aureus. The experiment is described as follows: Antimicrobial activity against Staphylococcus aureus at 1000 ug/disc after 24 hrs by disc diffusion method. It counts as functional.
The test system of experiment [7] is Bacillus subtilis. The experiment is described as follows: Antimicrobial activity against Bacillus subtilis at 500 ug/disc after 24 hrs by disc diffusion method. It counts as functional. To be noted: read-out: DIZ.
Experiment [8] deals with Staphylococcus aureus. The experiment is described as follows: Antimicrobial activity against methicillin-resistant Staphylococcus aureus strain 1 TB3G at 500 ug/disc after 24 hrs by disc diffusion method. It counts as functional. Put shortly:
as §1

Experiment [9] relates to A549. The experiment in a line: Cytotoxicity against human A549 cells assessed as cell death at 10 ug after 48 hrs by MTT assay. It counts as functional. An outline of the steps: as §2
For experiment [10], the system named is Staphylococcus aureus. The experiment in a line: Antimicrobial activity against methicillin-resistant Staphylococcus aureus strain 1 TB3G at 1000 ug/disc after 24 hrs by disc diffusion method. It counts as functional. Put shortly:
as §1

Experiment [11] has as its system Escherichia coli. The experiment is described as follows: Antimicrobial activity against Escherichia coli at 500 ug/disc after 24 hrs by disc diffusion method. It counts as functional. To be noted: read-out: DIZ.
In experiment [12] the test system is Listeria monocytogenes. The experiment is described as follows: Antimicrobial activity against Listeria monocytogenes at 500 ug/disc after 24 hrs by disc diffusion method. It counts as functional.
Experiment [13] deals with Staphylococcus epidermidis. The experiment in a line: Antimicrobial activity against Staphylococcus epidermidis at 500 ug/disc after 24 hrs by disc diffusion method. It counts as functional.
Experiment [14] relates to Staphylococcus epidermidis. The experiment is described as follows: Antimicrobial activity against Staphylococcus epidermidis at 1000 ug/disc after 24 hrs by disc diffusion method. The format is functional.
Experiment [15] relates to A549. The experiment in a line: Cytotoxicity against human A549 cells assessed as cell death at 2 ug after 48 hrs by MTT assay. The format is functional. An outline of the steps:
as §2

The test system of experiment [16] is A549. The experiment in a line: Cytotoxicity against human A549 cells assessed as cell death at 25 ug after 48 hrs by MTT assay. It counts as functional. Put shortly:
as §2

Experiment [17] concerns Staphylococcus aureus. The experiment in a line: Antimicrobial activity against methicillin-resistant Staphylococcus aureus strain 4 TB5G at 500 ug/disc after 24 hrs by disc diffusion method. The format is functional. An outline of the steps:
as §1

Experiment [18] relates to Salmonella typhimurium. The experiment in a line: Antimicrobial activity against Salmonella Typhimurium at 500 ug/disc after 24 hrs by disc diffusion method. The format is functional. To be noted: Salmonella enterica subsp. enterica serovar Typhimurium.
The subject of experiment [19] is Staphylococcus aureus. The experiment is described as follows: Antimicrobial activity against methicillin-resistant Staphylococcus aureus strain 2 TB4G at 500 ug/disc after 24 hrs by disc diffusion method. It counts as functional. To be noted: read-out: DIZ. An outline of the steps: as §1
Experiment [20] has as its system Klebsiella pneumoniae. The experiment is described as follows: Antimicrobial activity against Klebsiella pneumoniae at 1000 ug/disc after 24 hrs by disc diffusion method. The format is functional. To be noted: read-out: DIZ.
Experiment [21] concerns A549. The experiment is described as follows: Cytotoxicity against human A549 cells assessed as cell death at 1 ug after 48 hrs by MTT assay. The format is functional. Put shortly:
as §2

Experiment [22] has as its system Listeria monocytogenes. The experiment is described as follows: Antimicrobial activity against Listeria monocytogenes at 1000 ug/disc after 24 hrs by disc diffusion method. The format is functional.
For experiment [23], the system named is Salmonella typhimurium. The experiment in a line: Antimicrobial activity against Salmonella Typhimurium at 1000 ug/disc after 24 hrs by disc diffusion method. The format is functional. To be noted: Salmonella enterica subsp. enterica serovar Typhimurium.
Experiment [24] concerns Staphylococcus aureus. The experiment in a line: Antimicrobial activity against Staphylococcus aureus at 500 ug/disc after 24 hrs by disc diffusion method. The format is functional. Put shortly: as §1
Experiment [25] relates to Staphylococcus aureus. The experiment in a line: Antimicrobial activity against methicillin-resistant Staphylococcus aureus strain 4 TB5G at 1000 ug/disc after 24 hrs by disc diffusion method. The format is functional. An outline of the steps: as §1
For experiment [26], the system named is A549. The experiment is described as follows: Cytotoxicity against human A549 cells after 48 hrs by MTT assay. The format is functional, cell-based. To be noted: A549, 48 h. An outline of the steps:
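A549 cells were kept in DMEM with 2 mM L-glutamine, 10% FBS, penicillin 50 IU/mL and streptomycin at 37 °C under 5% CO2. 1×10^4 cells per well were treated 24 h after seeding with compounds diluted in medium for 48 h. MTT (0.4 mg/mL in PBS) was added for 4 h in the dark, formazan was dissolved in DMSO for 4 h and absorbance read at 540 nm. Viability was expressed as % of untreated cells, and IC50 was derived.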

Activity calls are given as the source filed them. No cut-off for these calls is given here.

Broadly, the IC50 is the concentration needed to halve the response being measured. Read a low IC50 as higher potency. On to `CC(C)CC(=O)O[C@@H](c1ccccc1)c1cc(O)cc(=O)[nH]1`, for which the zone of inhibition at 500 µg/disc was determined as 15 mm in experiment [1], 13 mm in experiment [7], 16 mm in experiment [11] and 14 mm in [19]. The zone of inhibition at 1000 µg/disc was determined as 26 mm in experiment [2], 26 mm in experiment [4], 23 mm in experiment [5] and 25 mm in experiment [20]. The Activity is reported as 38.96% in [3]; 47.62% in [9]; 27.71% in experiment [15]; 63.2% in [16]; 9.96% in experiment [21]. In addition, the “diameter of the inhibition zone (DIZ)” value in experiment [6], in experiment [8], in [10], in experiment [12], in experiment [13] and in [14] was “inactive” in each case. Besides, the “diameter of the inhibition zone (DIZ)” value in experiment [17], in experiment [18], in [22], in experiment [23], in [24] and in [25] was “inactive” throughout. Besides, the IC50 in [26] was found to be 11 µM.
`COc1cc([C@@H]2c3cc4c(cc3[C@@H](O[C@@H]3O[C@@H]5CO[C@@H](C)O[C@H]5[C@H](O)[C@H]3O)[C@H]3COC(=O)[C@H]23)OCO4)cc(OC)c1O` [ETOPOSIDE]: the Activity in experiment [3] is reported as 25.91%; in [9], 55.33%; in experiment [15], 9.12%; in [16], 69.48%; in [21], 5.54%. This molecule also returned a half-inhibitory concentration (IC50) in [26] of 11 µM.

For the origin of these results see ChEMBL document CHEMBL1770123, “SPF32629A and SPF32629B: enantioselective synthesis, determination of absolute configuration, cytotoxicity and antibacterial evaluation” (Eur J Med Chem, 2011).
